Measured values as given in ChEMBL document CHEMBL4406918, “Inhibitory Effects of Multivalent Polypeptides on the Proliferation and Metastasis of Breast Cancer Cells” (ACS Med Chem Lett, 2019).
Activity calls are given as the source filed them. The calls are words filed in the database; no cut-off is given here.

What was measured:
[1] = system: 4T1; assay: Induction of cell death in mouse 4T1 cells incubated for 24 hrs by PI staining based inverted microscopic method; assay type: functional
How it was run: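 Live–dead staining of 4T1 cells after 24 h exposure to 0.4 mM, read by PI staining. A 0.8 mM level was also examined.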

[2] = system: 4T1; assay: Induction of apoptosis in mouse 4T1 cells assessed as early apoptotic cells at 0.4 mM incubated for 24 hrs by Annexin V-FITC/PI based FACS analysis (reference value: 0.76%); assay type: functional
[3] = system: 4T1; assay: Antiproliferative activity against mouse 4T1 cells assessed as cell death at 0.2 mM incubated for 24 hrs by MTT assay relative to control; assay type: functional
How it was run: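 Mouse 4T1 breast cancer cells exposed for 24 h (doses include 0.1 and 0.2 mM), then read by MTT for viability or cell death. Mean ± SD, n = 6.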

[4] = system: 4T1; assay: Antitumour activity against mouse 4T1 cells xenografted in BALB/c mouse assessed as […] at 10 mg/kg administered intratumorally and measured after 24 days by H and E staining based inverted optical microscopic method; assay type: functional, organism-based
How it was run: (§1)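 BALB/c mice bearing subcutaneous 4T1 tumours received 6 doses at 10 mg/kg body weight, matched for YSL monomer molar amount, with saline as control. Tumour sections were stained for H&E, CD31, Ki-67 and TUNEL. n = 5.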

[5] = system: 4T1; assay: Antitumour activity against mouse 4T1 cells xenografted in BALB/c mouse assessed as increase in damage of tumor tissue at 10 mg/kg administered intratumorally and measured after 24 days by H and E staining based inverted optical microscopic method; assay type: functional, organism-based
How it was run: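 Tumours from 4T1-bearing BALB/c mice given 6 doses of 10 mg/kg (saline control) were sectioned and stained with H&E, plus CD31, Ki-67 and TUNEL.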

[6] = system: 4T1; assay: Inhibition of metastasis in mouse 4T1 cells assessed as cell shrinkage at 0.2 mM incubated for 24 hrs by Hoechst 33342 staining based confocal laser scanning microscopic method; assay type: functional
How it was run: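 After 24 h treatment, 4T1 cells were stained with Alexa Fluor 488 phalloidin for F-actin and Hoechst 33342 for nuclei, then imaged by fluorescence microscopy to assess cytoskeleton and cell morphology.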

[7] = system: 4T1; assay: Antitumour activity against mouse 4T1 cells xenografted in BALB/c mouse assessed as reduction in size of lung tumor metastatic nodules at 10 mg/kg administered intratumorally and measured after 24 days by H and E staining based inverted optical microscopic method; assay type: functional, organism-based
How it was run: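 After 6 doses of 10 mg/kg to 4T1 tumour-bearing BALB/c mice (saline control), lungs were photographed whole and examined histopathologically for the number and size of metastatic nodules.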

[8] = system: 4T1; assay: Antitumour activity against mouse 4T1 cells xenografted in BALB/c mouse assessed as reduction in number of Ki67 positive tumor cells at 10 mg/kg administered intratumorally and measured after 24 days by H and E staining based inverted optical microscopic method; assay type: functional, organism-based; how it was run: as §1
[9] = system: 4T1; assay: Antitumour activity against mouse 4T1 cells xenografted in BALB/c mouse assessed as inhibition in tumor growth at 10 mg/kg administered intratumorally and measured every 3 days for 24 days; assay type: functional, organism-based
How it was run: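 BALB/c mice bearing subcutaneous 4T1 tumours received 6 doses of 10 mg/kg, with equal YSL-monomer molar amounts across compounds and saline as control. Tumour volume growth curves and body weights were tracked. Mean ± SD, n = 5.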

**Q.** Which results are given for `COC(=O)[C@H](CCCCNC(=O)[C@H](CCCCNC(=O)[C@H](CCCCNC(=O)[C@H](CC(C)C)NC(=O)[C@H](CO)NC(=O)[C@@H](N)Cc1ccc(O)cc1)NC(=O)[C@H](CC(C)C)NC(=O)[C@H](CO)NC(=O)[C@@H](N)Cc1ccc(O)cc1)NC(=O)[C@H](CCCCNC(=O)[C@H](CC(C)C)NC(=O)[C@H](CO)NC(=O)[C@@H](N)Cc1ccc(O)cc1)NC(=O)[C@H](CC(C)C)NC(=O)[C@H](CO)NC(=O)[C@@H](N)Cc1ccc(O)cc1)NC(=O)[C@H](CCCCNC(=O)[C@H](CCCCNC(=O)[C@H](CC(C)C)NC(=O)[C@H](CO)NC(=O)[C@@H](N)Cc1ccc(O)cc1)NC(=O)[C@H](CC(C)C)NC(=O)[C@H](CO)NC(=O)[C@@H](N)Cc1ccc(O)cc1)NC(=O)[C@H](CCCCNC(=O)[C@H](CC(C)C)NC(=O)[C@H](CO)NC(=O)[C@@H](N)Cc1ccc(O)cc1)NC(=O)[C@H](CC(C)C)NC(=O)[C@H](CO)NC(=O)[C@@H](N)Cc1ccc(O)cc1`?
**A.** Activity [1]: Dose-dependent effect; Activity [2]: 3.95%; Activity [3]: 20%; Activity [4]: Active; Activity [5]: Active; inhibition [6]: Active; Activity [7]: Active; Activity [8]: Active; Activity [9]: Active
